Experimental data from ChEMBL document CHEMBL4364271, “Unveiling the Importance of Amide Protons in CSP:ComD Interactions in Streptococcus pneumoniae” (ACS Med Chem Lett, 2019).
Activity calls are given as the source filed them. No cut-off for these calls is given here. Non-standard residues stand in square brackets, D forms with d. Residues, ends and D or L forms follow the SMILES beside them. NMeR = CN[C@@H](CCCNC(=N)N)C(=O)O; NMeF = CN[C@@H](Cc1ccccc1)C(=O)O; NMeE = CN[C@@H](CCC(=O)O)C(=O)O; NMeQ = CN[C@@H](CCC(N)=O)C(=O)O; NMeD = CN[C@@H](CC(=O)O)C(=O)O; NMeK = CN[C@@H](CCCCN)C(=O)O; NMeM = CN[C@@H](CCSC)C(=O)O; NMeS = CN[C@@H](CO)C(=O)O

Assays:
[1] = Metabolic stability in aqueous ammonium carbonate solution assessed as trypsin/chymotrypsin (unknown origin)-mediated drug degradation by measuring half life at 0.05 ug/ml incubated in shaking conditions in presence of trypsin/chymotrpsin and measured for 48 hrs by RP-HPLC analysis; assay type: ADME; conditions: human
[2] = Antagonist activity at ComD1 receptor in Streptococcus pneumoniae D39 harboring pcomX/lacZ reporter gene assessed as inhibiton of CSP1-stimulated maximum signal preincubated for 30 mins followed by 50 nM CSP1 addition by ONPG based beta-galactosidase assay
How it was run: (§1)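 Comx-lacZ β-gal reporter inhibition in D39 (ComD1, CSP1 50 nM) or TIGR4 (ComD2, CSP2 250 nM). Peptides tested over a range of concentrations against the stimulating CSP. Miller units normalized to CSP alone. IC50 given with 95% confidence interval.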

[3] = Metabolic stability in human plasma at 0.33 mM measured for 3 hrs by RP-HPLC analysis; assay type: ADME, cell-free; conditions: 330 µM
[4] = Antagonist activity at ComD2 receptor in Streptococcus pneumoniae TIGR4 harboring pcomX/lacZ reporter gene assessed as inhibition of CSP2-stimulated maximum signal preincubated for 30 mins followed by 250 nM native CSP2 addition by ONPG based beta-galactosidase assay; how it was run: as §1
[5] = system: Streptococcus pneumoniae D39; assay: Agonist activity at ComD1 receptor in Streptococcus pneumoniae D39 harboring pcomX/lacZ reporter gene at 10 uM incubated for 30 mins by ONPG based beta-galactosidase assay relative to native CSP1
How it was run: (§2)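 Single-dose screen of synthetic peptide at 10 μM in wild-type reporter strains (D39 for ComD1, TIGR4 for ComD2) producing their own CSP and carrying lacZ under the comX promoter. β-gal activity in Miller units normalized to native CSP (CSP1 or CSP2, 100%); DMSO 0%. Triplicates over three separate trials.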

[6] = system: Streptococcus pneumoniae TIGR4; assay: Agonist activity at ComD2 receptor in Streptococcus pneumoniae TIGR4 harboring pcomX/lacZ reporter gene at 10 uM incubated for 30 mins by ONPG based beta-galactosidase assay relative to native CSP2; how it was run: as §2
[7] = Agonist activity at ComD2 receptor in Streptococcus pneumoniae TIGR4 harboring pcomX/lacZ reporter gene incubated for 30 mins by ONPG based beta-galactosidase assay
How it was run: (§3)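 Dose-response in wild-type lacZ reporter strains (comX promoter; D39 for ComD1, TIGR4 for ComD2) producing native CSP. Peptides tested over a range of concentrations. β-gal read-out (Miller units) normalized to native CSP. EC50 reported with 95% confidence interval.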

[8] = Agonist activity at ComD1 receptor in Streptococcus pneumoniae D39 harboring pcomX/lacZ reporter gene incubated for 30 mins by ONPG based beta-galactosidase assay; how it was run: as §3
[9] = Metabolic stability in human plasma assessed as half-life at 0.33 mM measured for 3 hrs by RP-HPLC analysis; assay type: ADME, cell-free
[10] = system: Streptococcus pneumoniae D39; assay: Antagonist activity at ComD1 receptor in Streptococcus pneumoniae D39 harboring pcomX/lacZ reporter gene assessed as inhibiton of CSP1-stimulated maximum signal at 10 uM preincubated for 30 mins followed by 50 nM CSP1 addition by ONPG based beta-galactosidase assay relative to native CSP1
How it was run: (§4)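 Inhibition screen: peptides at 10 μM against CSP1 50 nM (D39, ComD1) or CSP2 250 nM (TIGR4, ComD2), in comX-lacZ reporter strains. β-gal Miller units normalized to CSP alone (100%) and DMSO (0%). Triplicates over three separate trials.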

[11] = system: Streptococcus pneumoniae TIGR4; assay: Antagonist activity at ComD2 receptor in Streptococcus pneumoniae TIGR4 harboring pcomX/lacZ reporter gene assessed as inhibition of CSP2-stimulated maximum signal at 10 uM preincubated for 30 mins followed by 250 nM CSP2 addition by ONPG based beta-galactosidase assay relative to native CSP2; how it was run: as §4
[12] = Solubility of the compound in ammonium carbonate solution at pH 8; assay type: physicochemical; conditions: buffer

Compound | half-life at 0.05 ug/ml [1] | IC50 [2] | Stability [3] | Activity [5] | Activity [6] | EC50 [7] | EC50 [8] | other results
CC[C@H](C)[C@H](NC(=O)[C@H](Cc1ccccc1)NC(=O)[C@H](CC(=O)O)NC(=O)[C@H](CCCNC(=N)N)NC(=O)[C@H](Cc1ccccc1)NC(=O)[C@H](Cc1ccccc1)NC(=O)[C@H](CCCCN)NC(=O)[C@H](CO)NC(=O)[C@H](CC(C)C)NC(=O)[C@H](CCCNC(=N)N)NC(=O)[C@H](CCSC)NC(=O)[C@H](C)N)C(=O)N[C@@H](CC(C)C)C(=O)N(C)[C@@H](CCC(N)=O)C(=O)N[C@@H](CCCNC(=N)N)C(=O)N[C@@H](CCCCN)C(=O)N[C@@H](CCCCN)C(=O)O | 6 h | 370 nM | Stable | – | – | – | – | –
CC[C@H](C)[C@H](NC(=O)[C@H](Cc1ccccc1)NC(=O)[C@H](CC(=O)O)NC(=O)[C@H](CCCNC(=N)N)NC(=O)[C@H](Cc1ccccc1)NC(=O)[C@H](Cc1ccccc1)NC(=O)[C@H](CCCCN)N(C)C(=O)[C@H](CO)NC(=O)[C@H](CC(C)C)NC(=O)[C@H](CCCNC(=N)N)NC(=O)[C@H](CCSC)NC(=O)[C@H](C)N)C(=O)N[C@@H](CC(C)C)C(=O)N[C@@H](CCC(N)=O)C(=O)N[C@@H](CCCNC(=N)N)C(=O)N[C@@H](CCCCN)C(=O)N[C@@H](CCCCN)C(=O)O | 2 h | 48 nM | Unstable | – | – | – | – | –
CC[C@H](C)[C@H](NC(=O)[C@H](Cc1ccccc1)NC(=O)[C@H](CC(=O)O)NC(=O)[C@H](CCCNC(=N)N)NC(=O)[C@H](Cc1ccccc1)NC(=O)[C@H](Cc1ccccc1)NC(=O)[C@H](CCCCN)N(C)C(=O)[C@H](CO)NC(=O)[C@H](CC(C)C)NC(=O)[C@H](CCCNC(=N)N)NC(=O)[C@H](CCSC)NC(=O)[C@H](C)N)C(=O)N[C@@H](CC(C)C)C(=O)N(C)[C@@H](CCC(N)=O)C(=O)N[C@@H](CCCNC(=N)N)C(=O)N[C@@H](CCCCN)C(=O)N[C@@H](CCCCN)C(=O)O | 6 h | 360 nM | Unstable | – | – | – | – | –
CC[C@H](C)[C@H](NC(=O)[C@H](CCCNC(=N)N)NC(=O)[C@H](CCSC)NC(=O)[C@H](C)N)C(=O)N[C@@H](CO)C(=O)N[C@@H](CCCNC(=N)N)C(=O)N[C@H](C(=O)N[C@H](C(=O)N[C@@H](CC(C)C)C(=O)N[C@H](CC(=O)O)C(=O)N[C@@H](Cc1ccccc1)C(=O)N[C@@H](CC(C)C)C(=O)N(C)[C@@H](Cc1ccccc1)C(=O)N[C@@H](CC(C)C)C(=O)N[C@@H](CCCNC(=N)N)C(=O)N[C@@H](CCCCN)C(=O)N[C@@H](CCCCN)C(=O)O)[C@@H](C)CC)[C@@H](C)CC | 4 h | > 1000 nM | Unstable | – | – | – | – | IC50 [4]: 64 nM
CC[C@H](C)[C@H](NC(=O)[C@H](Cc1ccccc1)NC(=O)[C@H](CC(=O)O)NC(=O)[C@H](CCCNC(=N)N)NC(=O)[C@H](Cc1ccccc1)NC(=O)[C@H](Cc1ccccc1)NC(=O)[C@H](CCCCN)NC(=O)[C@H](CO)NC(=O)[C@H](CC(C)C)NC(=O)[C@H](CCCNC(=N)N)NC(=O)[C@H](CCSC)NC(=O)[C@@H](N)CCC(=O)O)C(=O)N[C@@H](CC(C)C)C(=O)N[C@@H](CCC(N)=O)C(=O)N(C)[C@@H](CCCNC(=N)N)C(=O)O (H-EMRLSKFFRDFILQ[NMeR]-OH) | – | – | – | > 75% | > 75% | > 1000 nM | 130 nM | –
CC[C@H](C)[C@H](NC(=O)[C@H](Cc1ccccc1)NC(=O)[C@H](CC(=O)O)NC(=O)[C@H](CCCNC(=N)N)NC(=O)[C@H](Cc1ccccc1)NC(=O)[C@H](Cc1ccccc1)NC(=O)[C@H](CCCCN)NC(=O)[C@H](CO)NC(=O)[C@H](CC(C)C)NC(=O)[C@H](CCCNC(=N)N)NC(=O)[C@H](CCSC)NC(=O)[C@@H](N)CCC(=O)O)C(=O)N[C@@H](CC(C)C)C(=O)N(C)[C@@H](CCC(N)=O)C(=O)N[C@@H](CCCNC(=N)N)C(=O)O (H-EMRLSKFFRDFIL[NMeQ]R-OH) | 6 h | – | – | > 75% | inactive | – | 68 nM | half-life at 330 µM [9]: 2 h
CC[C@H](C)[C@H](NC(=O)[C@H](Cc1ccccc1)NC(=O)[C@H](CC(=O)O)N(C)C(=O)[C@H](CCCNC(=N)N)NC(=O)[C@H](Cc1ccccc1)NC(=O)[C@H](Cc1ccccc1)NC(=O)[C@H](CCCCN)NC(=O)[C@H](CO)NC(=O)[C@H](CC(C)C)NC(=O)[C@H](CCCNC(=N)N)NC(=O)[C@H](CCSC)NC(=O)[C@@H](N)CCC(=O)O)C(=O)N[C@@H](CC(C)C)C(=O)N[C@@H](CCC(N)=O)C(=O)N[C@@H](CCCNC(=N)N)C(=O)O (H-EMRLSKFFR[NMeD]FILQR-OH) | – | – | – | inactive | > 75% | > 1000 nM | > 1000 nM | –
CC[C@H](C)[C@H](NC(=O)[C@H](Cc1ccccc1)NC(=O)[C@H](CC(=O)O)NC(=O)[C@H](CCCNC(=N)N)NC(=O)[C@H](Cc1ccccc1)NC(=O)[C@H](Cc1ccccc1)N(C)C(=O)[C@H](CCCCN)NC(=O)[C@H](CO)NC(=O)[C@H](CC(C)C)NC(=O)[C@H](CCCNC(=N)N)NC(=O)[C@H](CCSC)NC(=O)[C@@H](N)CCC(=O)O)C(=O)N[C@@H](CC(C)C)C(=O)N[C@@H](CCC(N)=O)C(=O)N[C@@H](CCCNC(=N)N)C(=O)O (H-EMRLSK[NMeF]FRDFILQR-OH) | > 48 h | – | – | > 75% | inactive | – | 280 nM | half-life at 330 µM [9]: < 0.5 h
CC[C@H](C)[C@H](NC(=O)[C@H](Cc1ccccc1)NC(=O)[C@H](CC(=O)O)NC(=O)[C@H](CCCNC(=N)N)NC(=O)[C@H](Cc1ccccc1)NC(=O)[C@H](Cc1ccccc1)NC(=O)[C@H](CCCCN)N(C)C(=O)[C@H](CO)NC(=O)[C@H](CC(C)C)NC(=O)[C@H](CCCNC(=N)N)NC(=O)[C@H](CCSC)NC(=O)[C@@H](N)CCC(=O)O)C(=O)N[C@@H](CC(C)C)C(=O)N[C@@H](CCC(N)=O)C(=O)N[C@@H](CCCNC(=N)N)C(=O)O (H-EMRLS[NMeK]FFRDFILQR-OH) | > 48 h | – | – | > 75% | inactive | > 1000 nM | 65 nM | half-life at 330 µM [9]: < 0.5 h
CC[C@H](C)[C@H](NC(=O)[C@H](Cc1ccccc1)NC(=O)[C@H](CC(=O)O)NC(=O)[C@H](CCCNC(=N)N)NC(=O)[C@H](Cc1ccccc1)NC(=O)[C@H](Cc1ccccc1)NC(=O)[C@H](CCCCN)NC(=O)[C@H](CO)N(C)C(=O)[C@H](CC(C)C)NC(=O)[C@H](CCCNC(=N)N)NC(=O)[C@H](CCSC)NC(=O)[C@@H](N)CCC(=O)O)C(=O)N[C@@H](CC(C)C)C(=O)N[C@@H](CCC(N)=O)C(=O)N[C@@H](CCCNC(=N)N)C(=O)O (H-EMRL[NMeS]KFFRDFILQR-OH) | – | – | – | > 75% | > 75% | > 1000 nM | 280 nM | –
CC[C@H](C)[C@H](NC(=O)[C@H](CCCNC(=N)N)NC(=O)[C@H](CCSC)N(C)C(=O)[C@@H](N)CCC(=O)O)C(=O)N[C@@H](CO)C(=O)N[C@@H](CCCNC(=N)N)C(=O)N[C@H](C(=O)N[C@H](C(=O)N[C@@H](CC(C)C)C(=O)N[C@@H](CC(=O)O)C(=O)N[C@@H](Cc1ccccc1)C(=O)N[C@@H](CC(C)C)C(=O)N[C@@H](Cc1ccccc1)C(=O)O)[C@@H](C)CC)[C@@H](C)CC (H-E[NMeM]RISRIILDFLF-OH) | – | – | – | inactive | – | – | – | inhibition [10]: inactive; inhibition [11]: > 50%; IC50 [4]: > 1000 nM; solubility [12]: Insoluble
CC[C@H](C)[C@H](NC(=O)[C@H](CCCNC(=N)N)NC(=O)[C@H](CCSC)NC(=O)[C@H](CCC(=O)O)NC)C(=O)N[C@@H](CO)C(=O)N[C@@H](CCCNC(=N)N)C(=O)N[C@H](C(=O)N[C@H](C(=O)N[C@@H](CC(C)C)C(=O)N[C@@H](CC(=O)O)C(=O)N[C@@H](Cc1ccccc1)C(=O)N[C@@H](CC(C)C)C(=O)N[C@@H](Cc1ccccc1)C(=O)O)[C@@H](C)CC)[C@@H](C)CC (H-[NMeE]MRISRIILDFLF-OH) | – | – | – | inactive | – | – | – | inhibition [10]: inactive; inhibition [11]: > 50%; IC50 [4]: > 1000 nM; solubility [12]: Insoluble
H-EMRLSKFFRDFILQR-OH | 4 h | – | – | – | – | > 1000 nM | 8.1 nM | –
